Source: ChEMBL document CHEMBL1124418, “Antitumor agents. 100. Inhibition of human DNA topoisomerase II by cytotoxic ether and ester derivatives of podophyllotoxin and alpha-peltatin” (1989)
≈ marks a conversion by molar mass, not a printed value.

Assays:
[1] = target: DNA topoisomerase II (Homo sapiens) (UniProt P11388+Q02880); test: Compound was tested for inhibition against human DNA topoisomerase II; type: protein assay; set-up: concentration or dose not given beside the values; details: concentration not given here
[2] = Compound was tested for in vitro cytotoxicity in KB cells after 3 days of incubation; type: functional; details: Homo sapiens, 72 h, read-out: ED50 (the source's name)
Procedure, shortened: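 KB human tumor cells exposed to drug for 3 days; read-out was cell number. ED50 was taken as the drug concentration giving 50% reduction in cell number. Values are marked as preliminary.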

| Structure (SMILES) | inhibition [1] | EC50 [2] |
| --- | --- | --- |
| CCC(=O)Oc1c2c(cc3c1OCO3)[C@@H](c1cc(OC)c(O)c(OC)c1)[C@H]1C(=O)OC[C@@H]1C2 | 25% | 0.005 µg/mL (≈ 0.011 µM) |
| CCC(=O)O[C@@H]1c2cc3c(cc2[C@@H](c2cc(OC)c(O)c(OC)c2)[C@H]2C(=O)OC[C@@H]21)OCO3 | 0% | 1 µg/mL (≈ 2.19 µM) |
| COc1cc([C@@H]2c3cc4c(c(O[C@@H]5O[C@H]6CO[C@@H](C)O[C@H]6[C@H](O)[C@@H]5O)c3C[C@H]3COC(=O)[C@@H]32)OCO4)cc(OC)c1O | – | 2 µg/mL (≈ 3.4 µM) |
| COc1cc([C@@H]2c3cc4c(cc3[C@@H](OC)[C@H]3COC(=O)[C@H]23)OCO4)cc(OC)c1O | 25% | 1.1 µg/mL (≈ 2.65 µM) |
| COc1cc([C@@H]2c3cc4c(cc3[C@@H](OC(=O)Cc3ccccc3)[C@H]3COC(=O)[C@H]23)OCO4)cc(OC)c1O | – | 0.00028 µg/mL (≈ 0.00054 µM) |
| COc1cc([C@@H]2c3cc4c(c(OC(=O)Cc5ccccc5)c3C[C@H]3COC(=O)[C@@H]32)OCO4)cc(OC)c1O | – | 0.01 µg/mL (≈ 0.0193 µM) |
| COc1cc([C@@H]2c3cc4c(c(OC(=O)CCC(=O)O)c3C[C@H]3COC(=O)[C@@H]32)OCO4)cc(OC)c1O | 0% | 0.01 µg/mL (≈ 0.02 µM) |
| C/C=C\C(=O)O[C@@H]1c2cc3c(cc2[C@@H](c2cc(OC)c(O)c(OC)c2)[C@H]2C(=O)OC[C@@H]21)OCO3 | – | 0.9 µg/mL (≈ 1.92 µM) |
| CCO[C@@H]1c2cc3c(cc2[C@@H](c2cc(OC)c(O)c(OC)c2)[C@H]2C(=O)OC[C@@H]21)OCO3 | 25% | 1.1 µg/mL (≈ 2.57 µM) |
| COc1cc([C@@H]2c3cc4c(c(O[C@@H]5O[C@@H](CO)[C@@H](O)[C@H](O)[C@@H]5O)c3C[C@H]3COC(=O)[C@@H]32)OCO4)cc(OC)c1O | 25% | 1.1 µg/mL (≈ 1.96 µM) |
| COc1cc([C@@H]2c3cc4c(c(OC(=O)OCc5ccccc5)c3C[C@H]3COC(=O)[C@@H]32)OCO4)cc(OC)c1O | 25% | 0.01 µg/mL (≈ 0.0187 µM) |
| CCCC(=O)Oc1c2c(cc3c1OCO3)[C@@H](c1cc(OC)c(O)c(OC)c1)[C@H]1C(=O)OC[C@@H]1C2 | 25% | 0.004 µg/mL (≈ 0.0085 µM) |
| COc1cc([C@@H]2c3cc4c(c(OC)c3C[C@H]3COC(=O)[C@@H]32)OCO4)cc(OC)c1O | 25% | 0.001 µg/mL (≈ 0.00241 µM) |
| COc1cc([C@@H]2c3cc4c(c(O)c3C[C@H]3COC(=O)[C@@H]32)OCO4)cc(OC)c1O | 0% | 0.09 µg/mL (≈ 0.225 µM) |
| COc1cc([C@@H]2c3cc4c(cc3[C@@H](OC(=O)CCC(=O)O)[C@H]3COC(=O)[C@H]23)OCO4)cc(OC)c1O | 0% | 1 µg/mL (≈ 2 µM) |
| COc1cc([C@@H]2c3cc4c(cc3[C@@H](O)[C@H]3COC(=O)[C@H]23)OCO4)cc(OC)c1O [4'-DEMETHYLEPIPODOPHYLLOTOXIN] | 50% | 0.06 µg/mL (≈ 0.15 µM) |
| COc1cc([C@@H]2c3cc4c(cc3[C@@H](O[C@@H]3O[C@@H]5CO[C@@H](C)O[C@H]5[C@H](O)[C@H]3O)[C@H]3COC(=O)[C@H]23)OCO4)cc(OC)c1O [ETOPOSIDE] | > 88% | 0.12 µg/mL (≈ 0.204 µM) |
| COc1cc([C@@H]2c3cc4c(cc3[C@@H](OC(=O)c3ccccc3C(=O)O)[C@H]3COC(=O)[C@H]23)OCO4)cc(OC)c1O | – | 0.8 µg/mL (≈ 1.46 µM) |
| CCS[C@@H]1c2cc3c(cc2[C@@H](c2cc(OC)c(O)c(OC)c2)[C@H]2C(=O)OC[C@@H]21)OCO3 | 25% | 1.1 µg/mL (≈ 2.47 µM) |
| COc1cc([C@@H]2c3cc4c(cc3[C@@H](OC(C)=O)[C@H]3COC(=O)[C@H]23)OCO4)cc(OC)c1O | 25% | 0.2 µg/mL (≈ 0.452 µM) |
| COc1cc([C@@H]2c3cc4c(c(O[C@@H]5O[C@H]6CO[C@@H](c7cccs7)O[C@H]6[C@H](O)[C@@H]5O)c3C[C@H]3COC(=O)[C@@H]32)OCO4)cc(OC)c1O | 25% | 2 µg/mL (≈ 3.05 µM) |
| COc1cc([C@@H]2c3cc4c(c(OC(C)=O)c3C[C@H]3COC(=O)[C@@H]32)OCO4)cc(OC)c1O | 0% | 0.01 µg/mL (≈ 0.0226 µM) |
